Laboratory results from ChEMBL document CHEMBL3232881, “New orally active amino- and hydroxy-functionalized 11-azaartemisinins and their derivatives with high order of antimalarial activity against multidrug-resistant Plasmodium yoelii in Swiss mice” (2014).

What was measured:
Type in all cases: functional
[1] = test system: Plasmodium yoelii; assay: Antimalarial activity against chloroquine, mefloquine and halofantrine-resistant Plasmodium yoelii infected in Swiss mouse assessed as suppression of parasitemia at 24 mg/kg, po for 4 days by microscopic analysis relative to control
Method in brief: (§1)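 Swiss mice of either sex infected ip on day 0 with 1 × 10⁶ parasitized RBCs of multidrug-resistant P. yoelii nigeriensis, five per dose. Oral dosing in groundnut oil (0.1 mL) once daily days 0–3. Parasitemia read by microscopy on day 4. % suppression = [(C − T)/C] × 100 against untreated controls; 100% means no parasites in 50 oil-immersion fields.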

[2] = test system: Plasmodium yoelii; assay: Antimalarial activity against chloroquine, mefloquine and halofantrine-resistant Plasmodium yoelii infected in Swiss mouse assessed as mouse survival at 24 mg/kg, po for 4 days measured on day 28 relative to control
Method in brief: (§2)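 P. yoelii nigeriensis (chloroquine-, mefloquine-, halofantrine-resistant) given ip as 1 × 10⁶ parasitized RBCs on day 0 to Swiss mice of either sex, five per dose. Compound in groundnut oil, 0.1 mL, given orally once daily days 0–3. Blood smears checked through day 28. Mice surviving beyond day 28 counted as protected, reported as % of five. β-Arteether as positive control.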

[3] = test system: Plasmodium yoelii; assay: Antimalarial activity against chloroquine, mefloquine and halofantrine-resistant Plasmodium yoelii infected in Swiss mouse assessed as mouse survival at 12 mg/kg, po for 4 days measured on day 28 relative to control; method in brief: as §2
[4] = test system: Plasmodium yoelii; assay: Antimalarial activity against chloroquine, mefloquine and halofantrine-resistant Plasmodium yoelii infected in Swiss mouse assessed as suppression of parasitemia at 12 mg/kg, po for 4 days by microscopic analysis relative to control; method in brief: as §1
[5] = test system: Plasmodium yoelii; assay: Antimalarial activity against chloroquine, mefloquine and halofantrine-resistant Plasmodium yoelii infected in Swiss mouse assessed as mouse survival at 6 mg/kg, po for 4 days measured on day 28 relative to control; method in brief: as §2
[6] = test system: Plasmodium yoelii; assay: Ratio of compound to beta-arteether for antimalarial activity against chloroquine, mefloquine and halofantrine-resistant Plasmodium yoelii infected in Swiss mouse assessed as mouse survival
[7] = test system: Plasmodium yoelii; assay: Antimalarial activity against chloroquine, mefloquine and halofantrine-resistant Plasmodium yoelii infected in Swiss mouse assessed as suppression of parasitemia at 6 mg/kg, po for 4 days by microscopic analysis relative to control; method in brief: as §1
[8] = test system: Plasmodium yoelii; assay: Antimalarial activity against chloroquine, mefloquine and halofantrine-resistant Plasmodium yoelii infected in Swiss mouse assessed as suppression of parasitemia at 48 mg/kg, po for 4 days by microscopic analysis relative to control; method in brief: as §1
[9] = test system: Plasmodium yoelii; assay: Antimalarial activity against chloroquine, mefloquine and halofantrine-resistant Plasmodium yoelii infected in Swiss mouse assessed as mouse survival at 48 mg/kg, po for 4 days measured on day 28 relative to control; method in brief: as §2

Row | Structure (SMILES) | Activity [1] | Activity [2] | Activity [3] | Activity [4] | Activity [5] | Ratio [6] | Activity [7] | Activity [8] | Activity [9]
1 | C[C@@H]1CC[C@H]2[C@@H](C)C(=O)N(N)[C@@H]3O[C@@]4(C)CC[C@@H]1[C@@]23OO4 | 100% | 40% | – | – | – | – | – | – | –
2 | C[C@@H]1CC[C@H]2[C@@H](C)C(=O)N(O)[C@@H]3O[C@@]4(C)CC[C@@H]1[C@@]23OO4 | 54% | 0% | – | – | – | – | – | – | –
3 | C[C@@H]1CC[C@H]2[C@@H](C)C(=O)N(NC(=O)c3ccccc3)[C@@H]3O[C@@]4(C)CC[C@@H]1[C@@]23OO4 | 100% | 100% | 0% | 62% | – | – | – | – | –
4 | C[C@@H]1CC[C@H]2[C@@H](C)C(=O)N(NC(=O)c3ccc(Br)cc3)[C@@H]3O[C@@]4(C)CC[C@@H]1[C@@]23OO4 | 100% | 100% | 0% | 100% | – | – | – | – | –
5 | C[C@@H]1CC[C@H]2[C@@H](C)C(=O)N(NC(=O)c3ccc(C(F)(F)F)cc3)[C@@H]3O[C@@]4(C)CC[C@@H]1[C@@]23OO4 | 100% | 100% | 20% | 100% | – | – | – | – | –
6 | C[C@@H]1CC[C@H]2[C@@H](C)C(=O)N(NC(=O)C34CC5CC(CC(C5)C3)C4)[C@@H]3O[C@@]4(C)CC[C@@H]1[C@@]23OO4 | 100% | 60% | – | – | – | – | – | – | –
7 | C[C@@H]1CC[C@H]2[C@@H](C)C(=O)N(NC(=O)C3c4ccccc4-c4ccccc43)[C@@H]3O[C@@]4(C)CC[C@@H]1[C@@]23OO4 | 100% | 60% | – | – | – | – | – | – | –
8 | C[C@@H]1CC[C@H]2[C@@H](C)C(=O)N(NC(=O)c3ccc(-c4ccccc4)cc3)[C@@H]3O[C@@]4(C)CC[C@@H]1[C@@]23OO4 | 100% | 100% | 100% | 100% | 0% | 4 | 94% | – | –
9 | C[C@@H]1CC[C@H]2[C@@H](C)C(=O)N(NC(=O)CC34CC5CC(CC(C5)C3)C4)[C@@H]3O[C@@]4(C)CC[C@@H]1[C@@]23OO4 | 100% | 60% | – | – | – | – | – | – | –
10 | C[C@@H]1CC[C@H]2[C@@H](C)C(=O)N(/N=C/c3ccccc3)[C@@H]3O[C@@]4(C)CC[C@@H]1[C@@]23OO4 | 100% | 40% | – | – | – | – | – | – | –
11 | Cc1ccc(/C=N/N2C(=O)[C@H](C)[C@@H]3CC[C@@H](C)[C@@H]4CC[C@@]5(C)OO[C@]43[C@H]2O5)cc1 | 100% | 100% | 100% | 100% | 0% | 4 | 66% | – | –
12 | C[C@@H]1CC[C@H]2[C@@H](C)C(=O)N(/N=C/c3ccc(Cl)cc3)[C@@H]3O[C@@]4(C)CC[C@@H]1[C@@]23OO4 | 100% | 20% | – | – | – | – | – | – | –
13 | C[C@@H]1CC[C@H]2[C@@H](C)C(=O)N(/N=C/c3ccc(F)cc3)[C@@H]3O[C@@]4(C)CC[C@@H]1[C@@]23OO4 | 100% | 40% | – | – | – | – | – | – | –
14 | C[C@@H]1CC[C@H]2[C@@H](C)C(=O)N(/N=C/c3ccc(C(F)(F)F)cc3)[C@@H]3O[C@@]4(C)CC[C@@H]1[C@@]23OO4 | 100% | 100% | 100% | 100% | 0% | 4 | 99% | – | –
15 | C[C@@H]1CC[C@H]2[C@@H](C)C(=O)N(/N=C/c3ccc(-c4ccccc4)cc3)[C@@H]3O[C@@]4(C)CC[C@@H]1[C@@]23OO4 | 100% | 100% | 100% | 100% | 80% | 4 | 100% | – | –
16 | C[C@@H]1CC[C@H]2[C@@H](C)C(=O)N(/N=C/c3ccc4c(c3)Cc3ccccc3-4)[C@@H]3O[C@@]4(C)CC[C@@H]1[C@@]23OO4 | 100% | 100% | 100% | 100% | 0% | 4 | 66% | – | –
17 | C[C@@H]1CC[C@H]2[C@@H](C)C(=O)N(NCc3ccccc3)[C@@H]3O[C@@]4(C)CC[C@@H]1[C@@]23OO4 | 100% | 100% | 0% | 100% | – | – | – | – | –
18 | Cc1ccc(CNN2C(=O)[C@H](C)[C@@H]3CC[C@@H](C)[C@@H]4CC[C@@]5(C)OO[C@]43[C@H]2O5)cc1 | 100% | 60% | 0% | 74% | – | – | – | – | –
19 | C[C@@H]1CC[C@H]2[C@@H](C)C(=O)N(NCc3ccc(Cl)cc3)[C@@H]3O[C@@]4(C)CC[C@@H]1[C@@]23OO4 | 100% | 100% | 80% | 100% | – | – | – | – | –
20 | C[C@@H]1CC[C@H]2[C@@H](C)C(=O)N(NCc3ccc(F)cc3)[C@@H]3O[C@@]4(C)CC[C@@H]1[C@@]23OO4 | 100% | 100% | 20% | 100% | – | – | – | – | –
21 | C[C@@H]1CC[C@H]2[C@@H](C)C(=O)N(NCc3ccc(C(F)(F)F)cc3)[C@@H]3O[C@@]4(C)CC[C@@H]1[C@@]23OO4 | 100% | 100% | 20% | 100% | – | – | – | – | –
22 | C[C@@H]1CC[C@H]2[C@@H](C)C(=O)N(NCc3ccc(-c4ccccc4)cc3)[C@@H]3O[C@@]4(C)CC[C@@H]1[C@@]23OO4 | 100% | 100% | 100% | 100% | 20% | 4 | 100% | – | –
23 | C[C@@H]1CC[C@H]2[C@@H](C)C(=O)N(NCc3ccc4c(c3)Cc3ccccc3-4)[C@@H]3O[C@@]4(C)CC[C@@H]1[C@@]23OO4 | 100% | 100% | 40% | 100% | – | – | – | – | –
24 | C[C@@H]1CC[C@H]2[C@@H](C)C(=O)N(OCc3ccccc3)[C@@H]3O[C@@]4(C)CC[C@@H]1[C@@]23OO4 | 100% | 100% | 80% | 100% | – | – | – | – | –
25 | C[C@@H]1CC[C@H]2[C@@H](C)C(=O)N(OCc3ccccc3F)[C@@H]3O[C@@]4(C)CC[C@@H]1[C@@]23OO4 | 100% | 100% | 0% | 89% | – | – | – | – | –
26 | C[C@@H]1CC[C@H]2[C@@H](C)C(=O)N(OCc3ccc(-c4ccccc4)cc3)[C@@H]3O[C@@]4(C)CC[C@@H]1[C@@]23OO4 | 100% | 100% | 60% | 100% | – | – | – | – | –
27 | CCO[C@H]1O[C@@H]2O[C@@]3(C)CC[C@H]4[C@H](C)CC[C@@H]([C@H]1C)[C@@]24OO3 [ARTEMOTIL] | 100% | 20% | – | – | – | – | – | 100% | 100%
